In the library only some 2.2% were active in any assay of this set; here they are far more common.
Ba/F3 V617F tox = reduce viability of Ba/F3 cells dependent on JAK2V617F | Ba/F3 EpoR-JAK2V617F viability, ATP luminescence | inhibition, % at 5.6 µM | hit rate 1.1% among 220,000;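 active = inhibition above the campaign mean plus 3 SD over all tested compounds, cut at about 24% in these data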;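 note: cytokine-independent growth of Ba/F3 cells driven by EpoR plus mutant JAK2; 0% = DMSO-treated cells and 100% = JAK inhibitor I control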
BaF3 parental = reduces parental Ba/F3 cell viability, JAK2V617F counter-screen; CellTiter-Glo ATP luminescence; inhibition, % at 5.6 µM; hit rate 1.1% among 220,000; AID 1486;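 active = inhibition above a per-campaign cutoff, the mean inhibition of all tested compounds plus 3 SD, cut at about 27% in these data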;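 note: 0% = DMSO wells and 100% = JAK Inhibitor I control wells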
b-catenin transl = alters nuclear translocation of beta-catenin in HeLa cells; immunofluorescence imaging; nuclear translocation activity, % at 5 µM; hit rate 0.3% among 190,000;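 active = nuclear translocation activity above 50% at 5 µM, with a well cell count of 50 or more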;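 note: per-cell ratio of nuclear to cytoplasmic median beta-catenin stain intensity; plate controls were DMSO negative control for no effect and GSK-3 inhibitor IX positive control for full effect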
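Signal – beta-catenin immunofluorescence imaging with DAPI · Test system – human HeLa cell line · Dosing – 5 µM primary single dose, 0.1% DMSO, 0.02–20 µM confirmation series · Measure – % activation, nuclear-to-cytoplasmic median beta-catenin signal ratio per cell · Incubation – 24 h compound exposure at 37°C, 5% CO2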
APP transl inh = APP translation inhibition; SH-SY5Y APP 5'UTR-luciferase reporter, luminescence; inhibition, % at 2 µM; hit rate 0.82% among 190,000; AID 1285;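 active = inhibition above a set limit, derived from the sample mean plus 3 SD, cut at about 45% in these data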
IEC-6 cytotox = IEC-6 cytotoxicity, counter-screen for KLF5 inhibitors; luminescence viability; inhibition, % at 5 µM; hit rate 0.78% among 290,000; AID 1825;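 note: 0% = plate median of test compound wells and 100% = cytotoxic reference compound wells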
MT stabilize HCS = microtubule stabilization, imaging screen; HeLa tubulin immunostaining HCS, 24 h; share of cells brighter than vehicle mean+2SD; % tubulin-high responders, % at 10 µM; hit rate 0.83% among 200,000;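 active = plate Z-score above 3 for both tubulin-high and condensed-nucleus cell shares, with cell loss under 80%, at 10 µM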;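 note: anti alpha tubulin signal scored within the nucleus-defined area of each cell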
IEC-6 tox confirm = IEC-6 cytotoxicity, confirmation assay | IEC-6 rat intestinal epithelial viability, luminescence | inhibition, % at 5 µM | AID 1907 | shares compounds with IEC-6 cytotox | hit rate 63% among 1,900;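 note: 0% = vehicle and 100% = reference cytotoxic drug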
The depositor's hits bear a star; / = not tested or not shown. Cut-off read from the data, not from the text of the source, unless noted: active = inhibition above about 22%; inactive = the rest.

SMILES	Ba/F3 V617F tox	BaF3 parental	b-catenin transl	APP transl inh	IEC-6 cytotox	MT stabilize HCS	IEC-6 tox confirm
Cc1cccc(Nc2nc(NCc3ccco3)nc(N3CCOCC3)n2)c1	-1.5	8.3	2.0	22.2	31.3*	3.5	11.6
CCC1CCCCN1S(=O)(=O)c1ccc(NC(=O)c2nc(S(C)(=O)=O)ncc2Cl)cc1 (centres undefined)	/	/	/	/	94.1*	/	21.5
C/C(=N\NC(=O)c1cccc(F)c1)c1ccc(Br)s1	6.7	14.2	22.2	-2.8	24.1*	34.1*	31.8*
O=C(Nn1cc(C(=O)Nc2ccccc2F)c2ccccc2c1=O)c1cnccn1	6.5	2.4	-1.4	12.8	51.6*	4.5	12.1
Cc1sc2ncnc(N3CCCCC3)c2c1C	-0.5	2.5	-1.6	/	-2.3	1.5	/
CCOc1ccc(NC(=O)Cn2c(=O)n(CCCC(=O)NC3CCN(Cc4ccccc4)CC3)c(=O)c3ccccc32)cc1	/	/	/	/	-7.3	/	/
O=C(c1ccc2c(c1)C(=O)N(CCCO)C2=O)c1ccc2c(c1)C(=O)N(CCCO)C2=O	0.9	3.7	-1.1	0.6	2.3	5.2	/
C/C(=N/NC(=O)c1ccc(C)s1)c1cccc(NC(=O)c2ccoc2C)c1	/	/	/	/	10.5	/	/
Cc1c(Cc2ccccc2)c(=O)oc2cc(O)ccc12	-1.6	1.6	1.6	/	0.1	/	/
COc1ccc(CNC(=O)C2CC(c3ccccc3C(F)(F)F)=NO2)cc1 (centres undefined)	/	/	7.4	/	/	/	/
Cc1nc(NC(=O)c2ccccc2)sc1-c1csc(NCc2ccccc2)n1	3.1	7.6	-0.8	/	11.4	1.2	/
O=C(Nc1nc(-c2ccccn2)cs1)c1ccco1	0.9	9.4	0.0	31.7	26.5*	2.7	28.2*
O=[N+]([O-])c1ccc(N/N=C/c2cccnc2)cc1	/	/	/	/	24.2*	/	5.0
CC(C)[C@H](NC(=O)[C@@H]1Cc2ccccc2CN1)C(=O)Nc1ccc2c(c1)OCO2	/	/	/	/	-4.6	/	/
O=c1c(Cl)c(Cl)cnn1-c1ccccc1	-1.1	-7.9	7.5	96.0*	94.8*	3.8	30.8*
O=C(Cc1ccc(Br)cc1)NCc1ccccc1	/	/	/	/	59.6*	/	44.7*
NC(=O)N=Nc1c2[nH]c3ccccc3nc-2c2ccccc12	5.7	7.5	3.0	/	25.9*	/	6.6
COc1cc2ncnc(NCc3ccc(Cl)cc3)c2cc1OC	2.1	8.7	1.1	-6.3	29.1*	2.1	23.3*
CC(=O)c1cccc(NS(=O)(=O)c2cc(-c3cnc(C4CC4)o3)ccc2C)c1	/	/	/	/	41.0*	/	31.3*
COc1ccc(OCc2nnc(SCC(=O)Nc3ccccc3F)o2)cc1	/	/	/	/	-0.3	/	/
COC(=O)c1c(NC(=O)c2ccc([N+](=O)[O-])o2)sc2c1CCN(C(C)C)C2	/	/	/	/	95.7*	/	59.7*
COc1ccc(N(C)C2=NS(=O)(=O)c3ccccc32)cc1	50.0*	61.0*	27.7	/	54.6*	49.3*	29.5*
Cc1cc(C(C)(C)C)cc(C)c1C[n+]1ccc2ccccc2c1	/	/	/	/	27.7*	/	22.3*
Cc1ccn2c(NC3CCCC3)c(-c3ccccn3)nc2c1	3.2	6.8	-5.7	1.4	1.8	1.8	/
Cc1ccc(S(=O)(=O)Nc2cccc3cccnc23)cc1	0.3	3.6	/	29.0	32.1*	1.8	100.2*
SMILES	Ba/F3 V617F tox	BaF3 parental	b-catenin transl	APP transl inh	IEC-6 cytotox	MT stabilize HCS	IEC-6 tox confirm
COC(=O)c1c(NC(=O)Cc2ccccc2)sc2c1CCN(C(C)C)C2	/	/	/	/	0.1	/	/
Cc1ccc(NC(=O)c2ccc(NS(=O)(=O)c3c(C)noc3C)cc2)cc1C	0.1	1.6	-0.9	-9.1	5.6	3.8	/
Cc1ccc(-n2nnnc2Sc2ccc(S(=O)(=O)NCCN(C)C)cc2[N+](=O)[O-])cc1	96.1*	68.0*	6.4	35.7	28.0*	2.5	46.8*
CN1CCC(NCCC(c2ccc(F)cc2)c2ccc(Cl)cc2)CC1 (centres undefined)	/	/	/	/	49.3*	/	100.1*
Nc1ccccc1C(=O)NNC1=C(C(=O)C(F)(F)F)CCC1	-1.4	2.6	-1.1	/	34.3*	/	5.0
COc1ccc(CC(=O)NNS(=O)(=O)c2ccc(F)cc2)cc1	/	/	/	/	-2.3	/	/
Cc1nc(NC(=O)c2ccco2)sc1C(=O)O	/	/	/	/	35.2*	/	27.0*
Clc1ccc(CSc2nncn2-c2ccc3c(c2)OCCO3)cc1	6.3	1.9	25.6	/	32.3*	/	30.8*
COc1ccc(N2C(N)=NC(N)=NC2(C)C)cc1	98.0*	98.8*	-1.9	7.9	53.0*	2.3	7.8
CCc1nnc(NC(=O)c2ccc(OC)cc2)s1	-0.6	6.5	-1.7	-128.7	35.7*	3.6	2.5
OC(Cn1ccnc1)c1ccc(Cl)cc1Cl (centres undefined)	-0.8	6.1	-4.5	2.7	1.8	7.0	/
COc1ccc(C2C(C(=O)Nc3cc(OC)c(OC)c(OC)c3)c3ccccc3C(=O)N2C)cc1 (centres undefined)	41.4*	61.0*	72.8*	69.0*	58.9*	20.8	59.9*
CCOc1cc(NC(=O)c2cccs2)c(OCC)cc1NC(=O)CCC(=O)NCCN1CCOCC1	0.1	4.3	-0.7	-94.8	-1.7	3.3	/
CCOC(=O)c1cccc(NC(=O)COc2nsnc2N2CCOCC2)c1	/	/	/	/	-2.4	/	/
NC(=O)c1sc2nc3c(c(-c4ccco4)c2c1N)CCC3	3.7	4.8	/	9.9	-17.6	3.7	/
Cc1ccccc1C(=O)Nc1ccnn1C1CCN(C(C)Cc2ccccc2F)CC1 (centres undefined)	/	/	/	/	1.1	/	/
C[n+]1c(/C=C/c2ccc(O)cc2)ccc2ccccc21	/	/	/	/	4.6	/	/
COc1cc(C(=O)Nc2ccccc2C(=O)Nc2ccccn2)cc(OC)c1OC	/	/	/	/	32.8*	/	21.4
O=C(Nc1cc(Cl)ccc1-n1cncn1)c1cc(S(=O)(=O)N2CCOCC2)ccc1F	/	/	/	/	26.4*	/	3.8
Cc1cccc(C)c1OCC(=O)NNC(=S)NC(=O)C1CC1	/	/	/	/	29.3*	/	2.2
C=CCn1c(SCC(=O)c2cccs2)nc2sc(CC)cc2c1=O	-2.8	0.5	-1.7	2.5	30.4*	1.4	36.1*
CCOC(=O)c1cc(CC)sc1NC(=O)c1ccc(N2CCOCC2)c([N+](=O)[O-])c1	-4.5	-0.8	-3.3	-7.1	1.0	3.0	/
CC[C@H](C)[C@@H]1NC(=O)c2cc([N+](=O)[O-])cc(I)c2SC[C@@H](C(N)=O)NC(=O)[C@H](CCCCN)NC1=O	2.1	7.7	/	-7.6	5.9	1.8	/
CCOc1ccc(S(=O)(=O)Nc2cc(OC)ccc2OC)cc1	80.0*	80.1*	51.8*	93.3*	89.5*	10.8	62.0*
COc1cc(NC(=O)c2ccc([N+](=O)[O-])o2)ccc1NC(=O)c1cccs1	4.1	4.5	3.0	35.3	-2.7	5.5	/
O=C(OCn1ncc(Br)c(Br)c1=O)c1ccccc1Cl	39.9*	37.3*	-1.6	/	23.2*	1.0	53.8*
CCOc1ccc2c(c1)C(=O)C(=O)N2CC1COc2ccccc2O1 (centres undefined)	/	/	/	/	71.6*	/	14.0
Cc1ccc(NC(=O)C2CCN(S(C)(=O)=O)CC2)cc1Cl	/	/	/	/	0.9	/	/
